The record followed here is article PMC6911266 (Nature, 2019).

A word on the EC50: it is the concentration giving half of the maximal effect. Read a low EC50 as a more potent agent. Usually Km stands for the concentration of substrate that gives half-maximal velocity. A word on the Vmax: it is the rate approached at saturating substrate.

Values joined by “and” are separate entries in the source; they are usually repeats but may differ in a detail not shown here. Equal entries are not always repeated. Where two headings read alike, the source gives them in different places.

Data set [1] has as its target T1, PfCRT 7G8 (Plasmodium falciparum, UniProt W7FI62).
T1 sequence (W7FI62 1-424): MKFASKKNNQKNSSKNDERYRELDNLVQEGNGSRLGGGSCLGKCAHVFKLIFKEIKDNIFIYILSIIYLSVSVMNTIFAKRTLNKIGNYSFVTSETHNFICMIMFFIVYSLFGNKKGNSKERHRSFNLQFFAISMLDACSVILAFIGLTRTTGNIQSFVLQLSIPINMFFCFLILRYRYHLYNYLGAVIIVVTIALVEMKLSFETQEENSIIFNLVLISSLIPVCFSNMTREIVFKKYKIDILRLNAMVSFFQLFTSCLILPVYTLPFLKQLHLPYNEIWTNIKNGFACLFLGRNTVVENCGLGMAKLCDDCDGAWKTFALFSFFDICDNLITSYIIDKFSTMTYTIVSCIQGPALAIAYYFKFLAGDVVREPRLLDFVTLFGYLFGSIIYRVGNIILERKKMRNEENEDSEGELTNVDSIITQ
Description: Scintillation proximity assay. It counts as binding. As to conditions: for competition of [3H]-Arg binding (in words): 125 nM [3H]-Arg, 1 μM CQ or PPQ, 0.1 μM amodiaquine, 1 mM Arg, Lys or Leu.

In data set [2] the target is T1, PfCRT 7G8. It counts as biochemical.
For data set [3], the system named is P. falciparum 7G8^7G8 parasite line. As to the kind of experiment: Parasite drug susceptibility assay. As to conditions: 72 h, asynchronous asexual blood stages. The data set is classed as cell-based, Plasmodium falciparum. Summed up:
(§1)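 Asynchronous asexual blood-stage parasites were seeded at 0.3% parasitemia and 1% hematocrit into 2-fold, 10-point test compound dilutions. Incubation was 72 h at 37°C under 5% O2/5% CO2/90% N2. Final parasitemia was read by flow cytometry. IC50 came from nonlinear regression, 4 independent assays in duplicate, with two-tailed Mann-Whitney U tests.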

Data set [4] relates to P. falciparum 7G8^7G8+F145I parasite line. Description: Parasite drug susceptibility assay. The data set is classed as cell-based, Plasmodium falciparum. As to conditions: 72 h, asynchronous asexual blood stages. Summed up:
as §1

In data set [5] the test system is P. falciparum 7G8^7G8+C350R parasite line. As to the kind of experiment: Parasite drug susceptibility assay. It counts as cell-based, Plasmodium falciparum. As to conditions: 72 h, asynchronous asexual blood stages. Summed up: as §1
In data set [6] the test system is P. falciparum Dd2^Dd2 parasite line. Description: Parasite drug susceptibility assay. The data set is classed as cell-based, Plasmodium falciparum. As to conditions: 72 h, asynchronous asexual blood stages. Summed up:
as §1

Data set [7] relates to P. falciparum WT (3D7) parasite line. As to the kind of experiment: Parasite drug susceptibility assay. It counts as cell-based, Plasmodium falciparum. As to conditions: 72 h, asynchronous asexual blood stages. Summed up:
as §1

The target in data set [8] is T2, PfCRT 7G8+C289A (Plasmodium falciparum, UniProt W7FI62, C289A).
T2 sequence (W7FI62 1-424 C289A): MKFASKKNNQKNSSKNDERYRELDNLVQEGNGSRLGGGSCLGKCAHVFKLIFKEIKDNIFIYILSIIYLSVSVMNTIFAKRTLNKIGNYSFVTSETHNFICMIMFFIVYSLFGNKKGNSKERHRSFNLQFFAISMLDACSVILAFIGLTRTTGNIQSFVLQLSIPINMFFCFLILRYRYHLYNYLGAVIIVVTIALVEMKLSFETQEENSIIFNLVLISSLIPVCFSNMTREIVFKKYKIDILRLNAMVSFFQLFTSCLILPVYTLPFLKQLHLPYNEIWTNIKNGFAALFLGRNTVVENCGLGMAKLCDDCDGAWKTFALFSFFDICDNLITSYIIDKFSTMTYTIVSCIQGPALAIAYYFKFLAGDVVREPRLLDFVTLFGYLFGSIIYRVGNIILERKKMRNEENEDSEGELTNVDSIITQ
Description: Transport. The data set is classed as biochemical. As to conditions: read-out: IC50 (concentration yielding half-maximal reduction of [3H]-CQ transport); 100 nM [3H]-CQ, 1 min. Summed up: (§2)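 Proteoliposomes with the PfCRT variant (40 ng PfCRT per assay) have a lumen of 100 mM KPi, pH 7.5, with 2 mM β-mercaptoethanol. They are diluted into 100 mM Tris/Mes, pH 5.5, with 100 nM [3H]-CQ (5.45 Ci/mmol) and increasing β-mercaptoethanol, and uptake runs for 1 min. Values are corrected for mock uptake on nitrocellulose filters and for control liposomes lacking PfCRT. IC50 is the β-mercaptoethanol concentration halving transport.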

In data set [9] the target is T3, PfCRT 7G8+C301A (Plasmodium falciparum, UniProt W7FI62, C301A).
T3 sequence (W7FI62 1-424 C301A): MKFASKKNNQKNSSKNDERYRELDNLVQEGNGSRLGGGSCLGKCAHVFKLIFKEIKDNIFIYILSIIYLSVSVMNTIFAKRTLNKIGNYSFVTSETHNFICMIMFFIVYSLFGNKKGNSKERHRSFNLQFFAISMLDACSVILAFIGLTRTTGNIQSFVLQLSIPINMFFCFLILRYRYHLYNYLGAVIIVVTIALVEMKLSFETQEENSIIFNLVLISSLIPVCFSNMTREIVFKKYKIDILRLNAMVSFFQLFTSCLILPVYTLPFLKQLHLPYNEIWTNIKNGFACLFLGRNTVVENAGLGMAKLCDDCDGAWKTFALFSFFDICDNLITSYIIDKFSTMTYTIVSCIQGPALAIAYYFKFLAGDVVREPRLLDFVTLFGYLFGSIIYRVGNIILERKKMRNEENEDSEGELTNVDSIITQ
Description: Transport. The data set is classed as biochemical. Summed up: as §2

Substrate in data set [10]: N=C(N)NCCC[C@H](N)C(=O)O
Description: cells, lysate or membranes named.

Data set [11] has as its target T4, Plasmodium falciparum chloroquine resistance transporter PfCRT, 7G8 isoform (Plasmodium falciparum (isolate 7G8), UniProt W7FI62). Description: radioligand binding.
Data set [12] addresses T4, Plasmodium falciparum chloroquine …. As to the kind of experiment: radioligand binding. This is another data set of the same source.
Data set [13] has the same target. As to the kind of experiment: radioligand binding. This is another data set of the same source.
The mark [14] stands for this setting: read-out: IC50 (concentration yielding half-maximal reduction of [3H]-CQ transport), 100 nM [3H]-CQ, 1 min.

With `N=C(N)NCCC[C@H](N)C(=O)O` [Arg, arginine], in data set [1], the “competition of [3H]-Arg binding (in words)” value is “effectively competed”. Moreover, in data set [1] (half-maximal binding constant (EC50) of [3H]-Arg binding, SPA, isotopic dilution of 125 nM [3H]-Arg with non-radiolabeled Arg), the EC50 was ~400 µM and 397 µM. In addition, the “Vmax, transport in proteoliposomes” value in [2] (initial rates over 3 s, Michaelis-Menten fit) came to 190 nmol/mg/min. For the same molecule, the “time course of uptake (in words)” value in data set [2] (pH gradient 5.5–7.5 and membrane potential (valinomycin)) is reported as “maximal within one minute”.
Consider `CCN(CC)Cc1cc(Nc2ccnc3cc(Cl)ccc23)ccc1O` [amodiaquine], for which the “competition of [3H]-Arg binding (in words)” value in data set [1] was “effectively competed”.
Same read-out and setting: then `NCCCC[C@H](N)C(=O)O` [lysine], with “effectively competed”.
With `CCNCCCC(C)Nc1ccnc2cc(Cl)ccc12` (stereo not drawn) [md-CQ, monodesethyl-chloroquine], the IC50 in data set [3] turned out to be 0.919 ± 0.125 µM; in [4], 0.0478 ± 0.0025 µM; in data set [5], 0.0365 ± 0.002 µM; in data set [6] it was 1.8 ± 0.199 µM; in data set [7] it was 0.0486 ± 0.0031 µM.
Consider `COc1ccc(CCN(C)CCCC(C#N)(c2ccc(OC)c(OC)c2)C(C)C)cc1OC` (stereo not drawn) [verapamil], for which the “inhibition of [3H]-CQ and [3H]-Arg uptake (in words)” value in [2] is on record as “partial to strong inhibition”.
Turning to `OCCS` [β-mercaptoethanol], the IC50 came to 1240 ± 140 µM in data set [2] (setting [14]), 2580 ± 390 µM in data set [8] and 4170 ± 160 µM in [9] (setting [14]). Besides, in data set [9] (compared to the activity in the absence of the reducing agent), the “remaining [3H]-CQ transport activity” value is recorded as 60.2 ± 8.2%.

B1: PfCRT 7G8 (Plasmodium falciparum 7G8) (protein)
chain: MKFASKKNNQKNSSKNDERYRELDNLVQEGNGSRLGGGSCLGKCAHVFKLIFKEIKDNIFIYILSIIYLSVSVMNTIFAKRTLNKIGNYSFVTSETHNFICMIMFFIVYSLFGNKKGNSKERHRSFNLQFFAISMLDACSVILAFIGLTRTTGNIQSFVLQLSIPINMFFCFLILRYRYHLYNYLGAVIIVVTIALVEMKLSFETQEENSIIFNLVLISSLIPVCFSNMTREIVFKKYKIDILRLNAMVSFFQLFTSCLILPVYTLPFLKQLHLPYNEIWTNIKNGFACLFLGRNTVVENCGLGMAKLCDDCDGAWKTFALFSFFDICDNLITSYIIDKFSTMTYTIVSCIQGPALAIAYYFKFLAGDVVREPRLLDFVTLFGYLFGSIIYRVGNIILERKKMRNEENEDSEGELTNVDSIITQ
For the molecule B1, in [10], the Km was found to be 1.30 ± 0.20 µM and the Vmax came out at 189.2 ± 9.1 nmol/mg/min.

B2: Fab CTC (Fab, V domains shown)
VH: EVQLVESGGGLVQPGGSLRLSCAASGFNVSYSYIHWVRQAPGKGLEWVASIYPYSGYTSYADSVKGRFTISADTSKNTAYLQMNSLRAEDTAVYYCARYGSNYSFWYRGSSVTYAIDYWGQGTLVTVSS
VL: DIQMTQSPSSLSASVGDRVTITCRASQSVSSAVAWYQQKPGKAPKLLIYSASSLYSGVPSRFSGSRSGTDFTLTISSLQPEDFATYYCQQSSTWPITFGQGTKVEIK
Consider B2, for which the IC50 was 0.15 µM in data set [11], 0.2 µM in [12] and 0.18 µM in [13].
